Compound activity as filed in PubChem.
In the library only some 4.5% were active in any assay of this set; here they are far more common.
CHO parental Ca: counter-screen: ATP calcium response change in parental CHO cells; parental CHO-K1, ATP-induced calcium, Fluo-8 fluorescence; hit rate 0.63% among 330,000; inhibition, % at 5.6 µM;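 active = inhibition above that plate's mean sample inhibition plus 3 SD, cut at about 26% in these data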
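Assay system: untransfected parental CHO cell line. Also added: ATP agonist challenge. Dosing: one dose, 5.6 µM nominal. Measured by: Fluo-8 fluorescence. Read-out: % inhibition. Benchmarks: ATP wells versus no-ATP DMSO wells. Repeats: no replicates.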
TAAR1 antagonist: human TAAR1 antagonism. inhibition, % at 3 µM. hit rate 1.5% among 360,000. CHO RD-HGA16 TAAR1, Fluo-8 calcium fluorescence, antagonist;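 active = inhibition above a per-plate cutoff, the mean inhibition of test compounds on that plate plus 3 SD, cut at about 49% in these data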
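Test system – hTAAR1-expressing CHO RD-HGA16 cells, Gα16-coupled · Also added – β-PEA at EC80 concentration, post-compound challenge · Compound – 3 µM, single point · Incubation – dye loading 75 min at 37 °C, then 30 min room temperature · Measured by – Fluo-8 intracellular calcium dye fluorescence, real-time kinetic reads · Benchmarks – vehicle and agonist controls · Replicates – singlicate, one well per test compound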
TAAR1 ag: agonists of human TAAR1 | AID 624467 | Q96RJ0 | activation, % at 3 µM | hit rate 0.99% among 360,000 | CHO RD-HGA16 TAAR1, Fluo-8 calcium fluorescence; vehicle wells 0%, saturating PEA agonist 100%;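 active = activation above the mean activation of all test compounds in the run plus 3 SD, cut at about 38% in these data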
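Test system: RD-HGA16 (CHO) cells co-expressing Gα16 and hTAAR1 | Doses: Single dose, 3 µM | Schedule: 17-24 h seeding, 75 min 37 °C dye, 30 min RT | Evaluation: % activation from peak over basal fluorescence ratio, DMSO-to-PEA scaled | Technique: Kinetic Fluo-8 calcium fluorescence | Benchmarks: Low control DMSO, high control PEA (EC100)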
GPR7 antag: blocks human GPR7 receptor signaling. P48145. GPR7-expressing cells, fluorescence antagonist assay. inhibition, % at 4.4 µM. hit rate 1.1% among 290,000. AID 1861; in the data active = inhibition above about 16%, passing the limit was not always enough;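 also: cells stimulated with the agonist NPW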
Target sequence (P48145 whole entry, looked up): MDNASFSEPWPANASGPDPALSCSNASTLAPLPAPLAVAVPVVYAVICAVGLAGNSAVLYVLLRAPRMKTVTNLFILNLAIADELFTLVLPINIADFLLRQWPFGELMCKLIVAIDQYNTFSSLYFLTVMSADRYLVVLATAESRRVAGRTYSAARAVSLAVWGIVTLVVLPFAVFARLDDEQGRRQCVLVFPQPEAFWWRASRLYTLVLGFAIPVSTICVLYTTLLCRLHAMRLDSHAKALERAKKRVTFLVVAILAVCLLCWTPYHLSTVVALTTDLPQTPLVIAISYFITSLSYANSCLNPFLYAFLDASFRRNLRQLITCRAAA
OX1R antag-1: blocks the human orexin 1 receptor; OX1R-expressing cells, FRET antagonist read-out; inhibition, % at 6.6 µM; hit rate 1.8% among 330,000; in the data active = inhibition mostly above about 38%, no sharp cut-off; inactive = mostly below about 40%
Target sequence (O43613 whole entry, looked up): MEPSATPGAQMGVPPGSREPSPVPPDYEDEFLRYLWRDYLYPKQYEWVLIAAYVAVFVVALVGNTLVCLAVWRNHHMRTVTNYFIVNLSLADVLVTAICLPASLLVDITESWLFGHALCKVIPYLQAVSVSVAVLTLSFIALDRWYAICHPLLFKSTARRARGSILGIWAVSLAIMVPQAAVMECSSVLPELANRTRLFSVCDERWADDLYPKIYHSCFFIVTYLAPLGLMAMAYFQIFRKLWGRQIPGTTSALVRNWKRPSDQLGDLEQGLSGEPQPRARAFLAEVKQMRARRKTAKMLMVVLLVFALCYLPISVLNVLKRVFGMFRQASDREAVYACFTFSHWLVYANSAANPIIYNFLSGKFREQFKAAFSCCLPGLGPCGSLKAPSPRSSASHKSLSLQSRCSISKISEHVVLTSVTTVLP
OX1R antag-2: blocks the human orexin 1 receptor; O43613; CHO/OX1R cells, Fluo-8 calcium fluorescence, orexin A; inhibition, % at 5 µM; hit rate 0.43% among 330,000;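 active = inhibition above its plate's threshold, mean inhibition of all tested compounds on the plate plus 3 SD, cut at about 37% in these data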
TAAR1 nonsel count: nonselective antagonism, TAAR1 counter-screen. shares compounds with TAAR1 antagonist. counterscreen cell line, calcium fluorescence, antagonist mode. inhibition, % at 3 µM. hit rate 77% among 2,400; in the data active = inhibition above about 22%;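 also: CHO-Ga16 host cells stimulated with ATP at an EC80 level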
TAAR1 ant conf: confirmation of human TAAR1 antagonists | shares compounds with TAAR1 antagonist | TAAR1-expressing cells, fluorescence antagonist read-out | inhibition, % at 3 µM | hit rate 40% among 2,400; in the data active = inhibition above about 49%;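 also: CHO-Ga16 host cells challenged with agonist PEA near its EC80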
Ga16 ag counter: nonselective Ga16 agonist in TAAR1 antagonist counter-screen. activation, % at 3 µM. hit rate 18% among 2,400. Ga16-expressing cells, calcium fluorescence, agonist counterscreen. shares compounds with TAAR1 antagonist; in the data active = activation above about 12%
TAAR1 ag count: counter-screen for human TAAR1 antagonists: TAAR1 agonists; shares compounds with TAAR1 antagonist; hTAAR1 cell line, fluorescence activation, agonist mode; activation, % at 3 µM; hit rate 2% among 2,400; in the data active = activation above about 37%;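 also: CHO cells stably expressing TAAR1 with calcium dye readout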
Each line names hits and unclear results; the compound was inactive in the other large screens (follow-up assays come after a bar, where shown).

NC1CC2CCCCC2CC1(O)c1ccccc1 (configuration not stated)	none (no result: CHO parental Ca, GPR7 antag, OX1R antag-1, OX1R antag-2)
CCC(=NCCO)c1c(O)n(C2CCCCC2)c(=O)[nH]c1=O	none
Cc1c(C(=O)N2CCC3(CC2)OCCO3)sc2ncnc(N3CCN(c4ccccn4)CC3)c12	TAAR1 antagonist 61 | TAAR1 nonsel count 28 | TAAR1 ant conf 50 | Ga16 ag counter inactive | TAAR1 ag count inactive
C=C1[C@@H](C)[C@H]2[C@H](Cc3ccccc3)NC(=O)[C@]23OC(=O)/C=C/[C@H](O)CCC[C@@H](C)C/C=C/[C@H]3[C@@H]1O	TAAR1 antagonist 72 | TAAR1 nonsel count 32 | TAAR1 ant conf 55 | Ga16 ag counter inactive | TAAR1 ag count inactive
CC(=O)c1ccc2c(c1)C1C(Cl)C(Sc3ccccc3[N+](=O)[O-])CC1C(c1ccccc1[N+](=O)[O-])N2 (configuration not stated)	TAAR1 antagonist 58 | TAAR1 nonsel count 34 | TAAR1 ant conf inactive | Ga16 ag counter inactive | TAAR1 ag count inactive
C=C1C(C)C2C(Cc3ccccc3)NC(=O)C23C(OC(C)=O)C=CC(C)(O)CC(C)CC=CC3C1O (configuration not stated)	none (no result: CHO parental Ca, GPR7 antag, OX1R antag-1, OX1R antag-2)
O=[N+]([O-])c1ccc(NCc2ccc(Cl)cc2)c2ccncc12	none
Cc1cccc(OP(=O)(NCc2ccccc2)Oc2cccc(C)c2)c1	TAAR1 antagonist 80 | TAAR1 nonsel count 34 | TAAR1 ant conf 78 | Ga16 ag counter 13 | TAAR1 ag count inactive
CC(C)(C)c1cc(O)ccc1O	none (no result: CHO parental Ca, GPR7 antag, OX1R antag-1, OX1R antag-2)
N/C(=N/[N+](=O)[O-])N1CCN(C(=O)Oc2ccc([N+](=O)[O-])cc2)CC1	none
CC(=O)C1(c2ccccc2)CCN(C(=O)C2CCC(=O)N(CCc3cccc(F)c3)C2)CC1 (configuration not stated)	TAAR1 antagonist 61 | TAAR1 nonsel count inactive | TAAR1 ant conf inactive | Ga16 ag counter inactive | TAAR1 ag count inactive
CCOC(=O)C1=C(C(=O)OCC)C2(c3ccccc3)c3ccccc3C1(C)N2C (configuration not stated)	none (no result: CHO parental Ca, GPR7 antag, OX1R antag-1, OX1R antag-2)
CC1([N+](=O)[O-])COP(=O)(Nc2ccc(Cl)cc2)OC1 (configuration not stated)	none (no result: CHO parental Ca, GPR7 antag, OX1R antag-1, OX1R antag-2)
COc1ccccc1OP(=O)(Nc1ccc(Br)cc1)Oc1ccccc1OC	TAAR1 antagonist 78 | TAAR1 nonsel count 30 | TAAR1 ant conf 56 | Ga16 ag counter inactive | TAAR1 ag count inactive
COC(=O)c1ccc(NC(=O)CSc2nc3ccc(N4C(=O)C5C6C=CC(C6)C5C4=O)cc3s2)cc1 (configuration not stated)	TAAR1 antagonist 88 | TAAR1 nonsel count 41 | TAAR1 ant conf 65 | Ga16 ag counter 17 | TAAR1 ag count inactive
CSCCC(c1nnnn1-c1c(C)cccc1C)N1CCC(n2c(=O)[nH]c3ccccc32)CC1 (configuration not stated)	TAAR1 antagonist 53 (no result: CHO parental Ca, GPR7 antag, OX1R antag-1, OX1R antag-2) | TAAR1 nonsel count 24 | TAAR1 ant conf 55 | Ga16 ag counter inactive | TAAR1 ag count inactive
COc1ccc(OC(=O)N(C)C[C@H]2OCc3cnnn3CCCC(=O)N([C@H](C)CO)C[C@@H]2C)cc1	none (no result: CHO parental Ca, GPR7 antag, OX1R antag-1, OX1R antag-2)
Cc1cccc(N2C(=O)NC(=O)/C(=C\c3cc(C)n(-c4sc5c(c4C#N)CCCC5)c3C)C2=O)c1C	none
COC(=O)C1=C(c2ccc(F)cc2OCc2ccccc2)C[C@@H]2CC[C@H]1N2C(=O)NCc1ccc([N+](=O)[O-])cc1	TAAR1 antagonist 58 (no result: GPR7 antag) | TAAR1 nonsel count 27 | TAAR1 ant conf inactive | Ga16 ag counter inactive | TAAR1 ag count inactive
Cc1cccc(NP(=O)(Oc2ccccc2)Oc2ccccc2)c1C	TAAR1 antagonist 73 | TAAR1 nonsel count 24 | TAAR1 ant conf inactive | Ga16 ag counter inactive | TAAR1 ag count inactive
c1ccc(-c2nc3ccccc3nc2-c2ccc(CN3CCC(n4nnc5ccccc54)CC3)cc2)cc1	TAAR1 antagonist 51 (no result: CHO parental Ca, GPR7 antag, OX1R antag-1, OX1R antag-2) | TAAR1 nonsel count inactive | TAAR1 ant conf inactive | Ga16 ag counter inactive | TAAR1 ag count inactive
C[C@@H]1CNCCN1c1ccc(N2CC[C@@H](O)C2)c(C#N)c1	none (no result: CHO parental Ca, GPR7 antag, OX1R antag-1, OX1R antag-2)
CCCCN1C(=O)/C(=C/C=C/c2ccco2)C(=O)NC1=S	none (no result: CHO parental Ca, OX1R antag-1, OX1R antag-2)
O=c1[nH]c2ccccc2n1C1CCN(C(CCc2ccccc2)c2nnnn2C2CCCCC2)CC1 (configuration not stated)	TAAR1 antagonist 58 (no result: CHO parental Ca, GPR7 antag, OX1R antag-1, OX1R antag-2) | TAAR1 nonsel count 26 | TAAR1 ant conf inactive | Ga16 ag counter inactive | TAAR1 ag count inactive
CCC1(CCC(C)C)C(=O)NC(=O)N(c2ccccc2)C1=O (configuration not stated)	none (no result: CHO parental Ca, GPR7 antag, OX1R antag-1, OX1R antag-2)
CSCCC(c1nnnn1C1CCCC1)N1CCC(n2c(=O)[nH]c3ccccc32)CC1 (configuration not stated)	TAAR1 antagonist 56 (no result: CHO parental Ca, GPR7 antag, OX1R antag-1, OX1R antag-2) | TAAR1 nonsel count 23 | TAAR1 ant conf inactive | Ga16 ag counter inactive | TAAR1 ag count inactive
C[C@@H]1CN([C@H](C)CO)C(=O)CCCn2cc(nn2)CO[C@H]1CN(C)C(=O)Oc1cccc2ccccc12	none (no result: CHO parental Ca, GPR7 antag, OX1R antag-1, OX1R antag-2)
CC(=O)NCC1=C(c2ccc(S(C)(=O)=O)cc2)C[C@@H]2CC[C@H]1N2CCOc1ccccc1	none (no result: CHO parental Ca, GPR7 antag, OX1R antag-1, OX1R antag-2)
O=P(Nc1cccnc1)(Oc1ccccc1Cl)Oc1ccccc1Cl	TAAR1 antagonist 70 | TAAR1 nonsel count 32 | TAAR1 ant conf inactive | Ga16 ag counter inactive | TAAR1 ag count inactive
COc1ccccc1OCCCn1cc(C(=O)c2ccco2)c2ccccc21	TAAR1 antagonist 54 | TAAR1 nonsel count 27 | TAAR1 ant conf inactive | Ga16 ag counter inactive | TAAR1 ag count inactive
O=P(Nc1ccccc1)(Oc1ccccc1)Oc1ccccc1	TAAR1 antagonist 74 | TAAR1 nonsel count 27 | TAAR1 ant conf 59 | Ga16 ag counter inactive | TAAR1 ag count inactive
COC(=O)C1C(c2ccc(I)cc2)CC2CCC1N2C (configuration not stated)	none (no result: CHO parental Ca, GPR7 antag, OX1R antag-1, OX1R antag-2)
